This is an account of results in paper PMC11393732 (RSC Medicinal Chemistry, 2024).

Data set [1] addresses T1, KDM3A (Homo sapiens, UniProt Q9Y4C1).
T1 sequence (Q9Y4C1 1-1321): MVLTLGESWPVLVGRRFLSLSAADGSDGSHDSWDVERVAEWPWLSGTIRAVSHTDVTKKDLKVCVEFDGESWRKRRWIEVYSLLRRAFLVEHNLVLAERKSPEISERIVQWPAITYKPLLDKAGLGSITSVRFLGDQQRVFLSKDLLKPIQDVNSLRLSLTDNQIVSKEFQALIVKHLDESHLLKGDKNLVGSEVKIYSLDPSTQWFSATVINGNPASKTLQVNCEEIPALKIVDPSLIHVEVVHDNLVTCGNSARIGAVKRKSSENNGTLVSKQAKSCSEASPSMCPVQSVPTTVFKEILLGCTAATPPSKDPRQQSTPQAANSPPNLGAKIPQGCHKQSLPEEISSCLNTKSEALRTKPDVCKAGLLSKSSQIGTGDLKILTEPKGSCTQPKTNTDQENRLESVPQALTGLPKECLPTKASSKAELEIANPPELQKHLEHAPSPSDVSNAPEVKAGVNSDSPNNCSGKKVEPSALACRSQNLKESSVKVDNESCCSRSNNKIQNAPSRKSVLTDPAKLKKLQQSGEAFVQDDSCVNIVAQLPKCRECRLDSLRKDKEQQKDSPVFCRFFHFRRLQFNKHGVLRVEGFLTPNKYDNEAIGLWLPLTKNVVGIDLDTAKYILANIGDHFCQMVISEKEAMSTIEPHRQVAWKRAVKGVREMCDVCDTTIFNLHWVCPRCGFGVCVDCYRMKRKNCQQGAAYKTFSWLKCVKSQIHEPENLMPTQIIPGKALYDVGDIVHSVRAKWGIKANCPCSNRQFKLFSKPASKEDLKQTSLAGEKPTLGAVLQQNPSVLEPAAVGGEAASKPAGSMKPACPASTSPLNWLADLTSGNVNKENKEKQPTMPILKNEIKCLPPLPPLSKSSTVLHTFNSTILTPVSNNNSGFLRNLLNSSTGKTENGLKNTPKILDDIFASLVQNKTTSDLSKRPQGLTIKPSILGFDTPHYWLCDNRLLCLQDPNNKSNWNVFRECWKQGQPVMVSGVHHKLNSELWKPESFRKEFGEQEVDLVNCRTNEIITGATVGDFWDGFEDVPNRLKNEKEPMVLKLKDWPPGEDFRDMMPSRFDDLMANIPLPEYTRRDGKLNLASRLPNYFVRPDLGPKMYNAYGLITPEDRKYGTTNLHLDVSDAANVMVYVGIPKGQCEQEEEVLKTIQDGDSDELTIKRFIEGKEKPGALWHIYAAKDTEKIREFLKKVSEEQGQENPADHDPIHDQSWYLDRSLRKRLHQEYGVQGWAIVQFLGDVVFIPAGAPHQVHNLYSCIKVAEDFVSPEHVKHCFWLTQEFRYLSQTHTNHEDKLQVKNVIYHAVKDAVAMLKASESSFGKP
The data set is described as follows: IHC of HCP-1 xenograft tumors, KDM3A. The class given is in vivo, mice. The gist of the method: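 Tumours came from ALDHHigh HCP-1 xenografts in NSG mice given test compound IP (3, 10 or 35 mg kg−1) for 16 days. Paraffin sections were deparaffinised and rehydrated, then antigen-unmasked. Peroxidase blocked; sections blocked 1 h in 10% goat serum. Primary antibody overnight at 4 °C, biotinylated secondary 30 min at RT, avidin–biotin peroxidase detection, hematoxylin counterstain.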

The test system of data set [2] is Wnt target genes in SW480 cells. The experiment in a line: RT-qPCR of Wnt target gene expression in SW480. It counts as cell-based, human. In a few lines:
(§1)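 Cells in 6-well plates exposed to test compound for 16 h. Total RNA extracted; 1 μg reverse-transcribed with M-MuLV and random hexamers. SYBR Green qPCR for the named genes, quantified by 2ΔΔct against tubulin. Mean ± SD; unpaired two-tailed Student's t-test.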
Background: Real-time PCR tracks product formation cycle by cycle.

The subject of data set [3] is SW480 cells. The experiment in a line: Clonogenic assay SW480. It counts as cell-based, human. The following applies: SW480, 2 weeks. The gist of the method:
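Cells kept in DMEM with 10% FBS and 1% pen–strep, seeded at 500 cells/well and dosed with test compound once attached. Medium refreshed every 3 days for 2 weeks. Colonies stained with 0.5% crystal violet and photographed. ED50 obtained by image analysis.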

Data set [4] concerns the target T2, KDM3B (Homo sapiens, UniProt Q7LBC6). The data set is described as follows: IHC of HCP-1 xenograft tumors, KDM3B. It counts as in vivo, mice. The note with it: HCP-1 xenograft tumor tissues.
Data set [5] deals with ALDH^high-HCP-1 CSCs. The data set is described as follows: Tumor sphere formation assay HCP-1. It counts as cell-based, human. The following applies: 2 weeks. The gist of the method:
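Trypsinised cells passed through a 40 μm strainer and stained with ALDEFLUOR. ALDHHigh cells sorted by FACS, with DEAB-treated cells as gating control. Plated at 1000 cells/well on ultra-low attachment in serum-free MEBM containing 2% B27, 20 ng mL−1 EGF, 10 ng mL−1 FGF, 1 ng mL−1 hydrocortisone, 5 μg mL−1 insulin and 100 μM β-mercaptoethanol. Dosed 1 h after plating; medium renewed at 1 week. Spheres >40 μm counted at 2 weeks for ED50.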

Data set [6] addresses T1, KDM3A. The data set is described as follows: Western blot KDM3A degradation in SW480 cells. The class given is cell-based. The gist of the method: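 SW480 cells exposed to test compound for 16 h, then total lysates protein-normalised and run on SDS-PAGE. Semi-dry transfer to PVDF, 1 h block in 5% milk. Primary antibody overnight at 4 °C in 1% milk, secondary 1 h at RT, TBST washes, α-tubulin as loading control. Rescue arms co-treated with MLN4924 (1 μM) or pomalidomide (100 μM). Test compound at 0.1 μM for the KDM3A blot and 1 μM for the KDM3B blot.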
A general note: In western blotting, separated proteins are transferred to a membrane and probed.

Data set [7] relates to CRL-1790 cells. The experiment in a line: CCK-8 based toxicity assay. It counts as cell-based, human. In a few lines: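 Non-malignant human colon epithelial CRL-1790 cells grown in EMEM with 10% FBS and 1% pen–strep at 37 °C and 5% CO2. Seeded at 3 × 10^3 cells/well in 96-well plates, then exposed to test compound. Viability read by CCK-8 at 48 h as OD 450 nm. TD50 derived from the dose–response.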

For data set [8], the target named is T2, KDM3B. The data set is described as follows: Western blot KDM3B degradation in HCP-1 cells. The class given is cell-based.
The nature of data set [9]: Hepatic metabolism S9 fraction incubation, rat.
For data set [10], the system named is Wnt target genes in HCP-1 cells. The experiment in a line: RT-qPCR of Wnt target gene expression in HCP-1. The class given is cell-based, human. The gist of the method:
as §1

Where [11] appears, read: 0.1 μM, plus glutathione, UDPGA, PAPS, 37 °C.

Where only a bound is given, the exact number is not on record here.

One may read the Dmax as the greatest extent of degradation seen. One may read the DC50 as the concentration giving 50% degradation. Broadly, the half-life is how long it takes for the measured level to halve.

T2 sequence (Q7LBC6 whole entry): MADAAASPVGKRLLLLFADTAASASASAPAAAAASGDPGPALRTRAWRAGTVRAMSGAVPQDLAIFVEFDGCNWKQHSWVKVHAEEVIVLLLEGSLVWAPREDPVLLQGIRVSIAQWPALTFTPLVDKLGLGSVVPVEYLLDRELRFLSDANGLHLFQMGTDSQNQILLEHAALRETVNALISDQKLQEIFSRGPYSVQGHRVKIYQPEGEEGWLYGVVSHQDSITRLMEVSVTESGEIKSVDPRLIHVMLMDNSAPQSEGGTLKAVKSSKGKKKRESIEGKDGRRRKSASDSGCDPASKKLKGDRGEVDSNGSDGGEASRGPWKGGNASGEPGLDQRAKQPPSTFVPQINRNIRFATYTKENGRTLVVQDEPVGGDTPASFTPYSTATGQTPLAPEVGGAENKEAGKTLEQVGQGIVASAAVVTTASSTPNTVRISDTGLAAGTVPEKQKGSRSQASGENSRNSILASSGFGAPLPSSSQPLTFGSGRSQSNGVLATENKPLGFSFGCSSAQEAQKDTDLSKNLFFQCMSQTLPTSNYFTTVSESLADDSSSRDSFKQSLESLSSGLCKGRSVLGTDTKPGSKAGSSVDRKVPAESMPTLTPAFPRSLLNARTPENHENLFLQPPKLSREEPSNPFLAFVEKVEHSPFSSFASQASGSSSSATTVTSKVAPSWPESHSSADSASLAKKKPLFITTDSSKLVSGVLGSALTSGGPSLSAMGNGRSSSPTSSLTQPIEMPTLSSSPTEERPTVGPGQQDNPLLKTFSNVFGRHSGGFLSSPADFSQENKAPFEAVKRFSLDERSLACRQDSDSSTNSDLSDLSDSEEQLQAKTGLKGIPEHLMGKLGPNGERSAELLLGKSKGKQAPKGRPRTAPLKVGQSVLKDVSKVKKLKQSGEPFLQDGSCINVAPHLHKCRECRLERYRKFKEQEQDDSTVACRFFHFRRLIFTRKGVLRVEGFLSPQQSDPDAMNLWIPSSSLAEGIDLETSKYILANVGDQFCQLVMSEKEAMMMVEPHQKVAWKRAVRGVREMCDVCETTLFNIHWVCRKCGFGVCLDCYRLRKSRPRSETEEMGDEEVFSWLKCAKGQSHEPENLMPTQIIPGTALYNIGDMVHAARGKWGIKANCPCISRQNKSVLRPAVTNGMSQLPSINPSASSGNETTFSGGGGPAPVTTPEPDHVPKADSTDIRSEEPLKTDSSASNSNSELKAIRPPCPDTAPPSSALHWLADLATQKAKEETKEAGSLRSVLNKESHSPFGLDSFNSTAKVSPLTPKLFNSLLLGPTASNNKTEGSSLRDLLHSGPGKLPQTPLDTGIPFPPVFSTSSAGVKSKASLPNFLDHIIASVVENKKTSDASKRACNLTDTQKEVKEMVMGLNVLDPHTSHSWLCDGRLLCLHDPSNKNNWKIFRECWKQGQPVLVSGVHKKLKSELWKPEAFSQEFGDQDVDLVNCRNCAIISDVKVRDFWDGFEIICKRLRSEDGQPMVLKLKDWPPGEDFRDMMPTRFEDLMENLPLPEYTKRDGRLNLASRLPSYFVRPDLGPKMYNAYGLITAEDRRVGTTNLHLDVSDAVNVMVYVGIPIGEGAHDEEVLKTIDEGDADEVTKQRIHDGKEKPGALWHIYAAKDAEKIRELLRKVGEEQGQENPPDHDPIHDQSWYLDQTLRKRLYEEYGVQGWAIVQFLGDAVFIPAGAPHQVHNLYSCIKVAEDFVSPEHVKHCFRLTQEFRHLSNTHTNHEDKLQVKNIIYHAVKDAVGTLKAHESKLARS

Turning to `O=C1CCC(N2C(=O)c3cccc(NCCOCCOCCOCCOCCNC(=O)c4ccc(O)c5ncccc45)c3C2=O)C(=O)N1` (stereo not drawn) [Compound 4, N-(14-((2-(2,6-Dioxopiperidin-3-yl)-1,3-dioxoisoindolin-4-yl)amino)-3,6,9,12-tetraoxatetradecyl)-8-hydroxyquinoline-5-carboxamide], in data set [1] (35 mg kg^−1), the “KDM3A level (IHC) at high dose” value is reported as “slight upregulation of KDM3A”. In addition, the “KDM3A degradation in vivo (IHC)” value in [1] (HCP-1 xenograft tumor tissues) is “confirmed the PROTAC-induced KDM3A and KDM3B degradation in vivo”. The “suppression of Wnt target gene expression (AXIN2, DKK1, CCND1)” value in [2] (SW480, 50 μM, 16-hour treatment, in most cases) is given as not below 50%; in data set [10] (HCP-1, 50 μM, 16-hour treatment, in most cases), not below 50%. In addition, the “expression of colorectal CSC signature genes (ASCL2, RNF43, ZNRF3, LGR5)” value in [2] (SW480, 16 hours) was “strongly inhibited”; in data set [10] (HCP-1, 16 hours), “strongly inhibited”. In [3], the colony formation entry is on record as “potently inhibited the colony formation”. In [4], the “KDM3B degradation in vivo (IHC)” value is “confirmed the PROTAC-induced KDM3A and KDM3B degradation in vivo”. Further, the “ED50 HCP-1 (tumor sphere formation)” value in [5] turned out to be 280 nM. The maximal degradation (Dmax) in data set [6] (SW480, read-out: Dmax KDM3A) came out at 65.3%. Besides, in data set [6] (SW480, MLN4924 1 μM, compound 4 0.1 μM), the “KDM3A degradation with MLN4924 co-treatment” value is “could be restored by MLN4924”. Moreover, the “KDM3A degradation with pomalidomide or IOX1 co-treatment” value in data set [6] (SW480, pomalidomide 100 μM, compound 4 0.1 μM) is listed as “could also be suppressed by either pomalidomide or IOX1”. Moreover, the “KDM3A degradation (western blot)” value in data set [6] (SW480 cells, 16 hours) was “degrades both KDM3A and KDM3B at nanomolar concentrations”. Moreover, the DC50 in data set [6] (read-out: DC50 KDM3A, SW480 cells, 16 hours) was determined as 13.7 nM. Further, the “cell growth of CRL-1790” value in data set [7] (60 μM, two-day treatment) is “not dramatically affected”. Moreover, the “TD50 CRL-1790” value in [7] (CCK8 assay, 48 h post drug treatment) amounted to 285.4 µM. The KDM3B degradation result in data set [8] is “potently induce KDM3A and KDM3B degradation”. In addition, the “CLint Rat (liver, S9)” value in data set [9] (setting [11]) came out at 34.5 µL/min/mg. Moreover, the “t 1/2 Rat (liver, S9)” value in data set [9] (setting [11]) turned out to be 20.1 min. For the same molecule, in data set [9] (CLint classification bands), the “clearance classification, rat” value is on record as “moderate clearance”. In addition, in [9] (rat, s9, t 1/2 Rat (liver, S9), 0.1 μM, plus glutathione, UDPGA, PAPS, 37 °C), the half-life at 0.1 μM came to 20 min.
